Compound activity as filed in PubChem.
ANO1 activ: activators or potentiators of mouse TMEM16A chloride channel | actives 0.3% (n = 340,000) | Q8BHY3 | AID 623877 | HEK293 TMEM16A/YFP-H148Q/I152L, iodide quench fluorescence; stronger effect = lower value | B-score at 10 µM;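 active = fluorescence-ratio B-score plate-corrected deviation score at least 3 library SD below zero, with starting fluorescence score within 5 deviations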;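 note: channel opened by trigger with iodide after compound preincubation; score built on the fluorescence ratio of max minus min over baseline; more negative score means more quench and so TMEM16A activation or potentiation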
ANO1 block: mouse TMEM16A channel inhibition, primary screen; actives 1.2% (n = 310,000); normalized B-score (activity score, 25-100; higher = stronger inhibition) at 10 µM; Q8BHY3; AID 588511; HEK293 TMEM16A/YFP iodide influx fluorescence, ionomycin;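 active = ratio plate-corrected score three or more library SD toward inhibition, starting fluorescence score within five deviations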;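 note: score derived from kinetic fluorescence span divided by baseline fluorescence per well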
UBC13 polyUb: blocks human UBC13 polyubiquitin chain formation; P61088; AID 485273; TR-FRET; inhibition, % at 20 µM; actives 0.47% (n = 330,000); in the data active = inhibition above about 45%, passing the limit was not always enough
FID counter: counter-screen for HCV NS3 helicase inhibitors: DNA intercalator displacement; actives 0.17% (n = 290,000); AID 1845; DNA fluorescent intercalator displacement, fluorescence; inhibition, % at 7.9 µM; in the data active = inhibition above about 37%;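 note: 0% = vehicle and 100% = reference compound; higher means more ethidium bromide displaced from hairpin DNA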
Apaf1 inhib: human Apaf-1 inhibition | actives 0.71% (n = 330,000) | reconstituted apoptosome caspase-3 activity, DEVD-Rh110 fluorescence | AID 489030 | inhibition, % at 20 µM; active = inhibition of at least 40% at 20 µM;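 note: plate controls were DMSO wells for no effect and DEVD-CHO caspase inhibitor wells for full effect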
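Assay system: Apoptosome proteins | Medium: pH 7.5 Hepes buffer with CHAPS, BSA, DTT | Also added: Cytochrome c and DEVD-Rh110 substrate | Times: 30 min plus 50 min, RT | Detection: Rhodamine 110 fluorescence at Ex 480/Em 540 nm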
TMEM16A reconf: reconfirmed blocker of mouse TMEM16A calcium-activated chloride channel; shares compounds with ANO1 block; HEK293 TMEM16A/YFP-H148Q, iodide quench fluorescence; ionomycin added to raise cell calcium; inhibition, % at 10 µM; actives 39% (n = 2,300); AID 652189;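 active = mean duplicate percent inhibition, scaled so buffer wells are 0 and the reference blocker 100, over three buffer SD above buffer mean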
TMEM16A Ca cntr: calcium mobilization counter-screen hit for TMEM16A inhibitor series; shares compounds with ANO1 block; TMEM16A/YFP HEK293, Fluo4 calcium mobilization; calcium response (% of ionomycin), % at 10 µM; actives 2% (n = 2,300); AID 652231;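 active = duplicate-averaged calcium signal over 20% of the ionomycin maximum, relative to buffer baseline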;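 note: each well's signal is peak minus trough fluorescence divided by its pre-addition baseline; 0% = buffer wells and 100% = ionomycin wells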
Parental YFP cnt: parental YFP-HEK293 iodide quench counter-screen activity; shares compounds with ANO1 block; ionomycin; YFP ratio F(max-min)/F0 at 10 µM; 2,300 tested, under 10 active; AID 652233;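 active = yellow fluorescent protein signal ratio exceeding the buffer control mean by over 5 SD of those controls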;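 note: ratio is mean of duplicate wells from kinetic YFP trace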
ClC-1 rat inh: selectivity of TMEM16A inhibitors: inhibition of rat ClC-1 chloride channel; shares compounds with ANO1 block; CHO ClC-1-YFP, iodide influx fluorescence quench; iodide control reads 0, buffer control 100; ratio percent, % at 10 µM; 2,300 tested, under 10 active; AID 652236;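 active = duplicate-mean ratio percent above the mean of iodide-only control wells, which defines zero, plus 5 of their SD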;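 note: higher percent means stronger block of ClC-1 iodide influx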
* = called active by the depositor; i = inactive; / = no result shown. Compounds with a hit are over-represented: about 2.4% of the library has one in this group of screens.

SMILES | ANO1 activ | ANO1 block | UBC13 polyUb | FID counter | Apaf1 inhib | TMEM16A reconf | TMEM16A Ca cntr | Parental YFP cnt | ClC-1 rat inh
OC(COCc1ccccc1)COCc1ccccc1 | i | / | / | / | / | / | / | / | /
Cc1ccc2c(c1)[nH]c1c(N3CCN(Cc4ccccc4)CC3)ncnc12 | i | 25* | 11 | 0 | 1 | 25%* | i | -1 | -24
Cc1ccc(S(=O)(=O)N2CCN(c3ccnc4cc(Cl)ccc34)CC2)cc1 | i | 100* | 17 | -11 | 17 | i | i | -1.2 | -14
COc1ccccc1OCC(=O)Nc1oc(-c2ccccc2)c(-c2ccccc2)c1C#N | i | 25* | -2 | -7 | 26 | 29%* | i | -0.65 | -15
CN(CCCC(=O)Nc1ccncc1)S(=O)(=O)c1ccc(Cl)cc1 | i | 100* | 5 | 13 | 5 | i | i | -0.92 | -23
CC(=O)c1cn(CC(=O)Nc2ccc(C)cc2C)c2ccccc12 | i | 25* | 2 | -7 | -2 | 20%* | i | -1 | -9
Cn1c(SCC(=O)N(C2CCCCC2)C2CCCCC2)nnc1-c1cccs1 | i | i | -4 | -5 | 9 | / | / | / | /
CSc1nc(Cl)c(Cc2ccc(OC(C)C)cc2)c(N(C)C)n1 | i | i | -4 | -1 | 13 | / | / | / | /
CCOC(=O)c1sc(N=NC2=C(O)CC(C)(C)CC2=O)c(C(=O)OCC)c1C | i | i | -97 | -2 | 15 | / | / | / | /
CCN(CC)S(=O)(=O)c1cc(NC(=O)COC(=O)CCC(=O)c2cccs2)ccc1C | i | 25* | 4 | -23 | 8 | 24%* | i | -0.97 | -10
CCCNC(=S)N1CCC(Cc2ccccc2)CC1 | i | i | -3 | -17 | 0 | / | / | / | /
Nc1nc(SCC(=O)Nc2cc(Cl)ccc2Cl)n[nH]1 | i | / | 23 | / | -1 | / | / | / | /
Nc1c(C(=O)c2ccccc2)sc2nsc(SCCN3CCCC3)c12 | i | i | -13 | 5 | 21 | i | i | -0.96 | -12
COc1ccc(CCNC(=S)N2CCC(Cc3ccccc3)CC2)cc1OC | i | 100* | 3 | -20 | 16 | i | i | -1 | -14
O=C(NCC1(c2ccccc2)CCCC1)C(=O)NCC1(c2ccccc2)CCCC1 | i | / | / | 4 | / | / | / | / | /
Cc1cc(NC(=O)CSc2nnc(-c3ccncc3)n2Cc2ccccc2)n(-c2ccccc2)n1 | i | i | 1 | -30 | 0 | / | / | / | /
COc1cc(/C=N/NC(=O)C2CCN(CC(O)COCc3ccccc3)CC2)ccc1O (stereo not drawn) | i | i | -28 | 19 | -15 | / | / | / | /
Cc1nc2ccccc2n1CC(O)COCC1CC=CCC1 (stereo not drawn) | i | 100* | 0 | -2 | 12 | i | i | -0.96 | -14
COc1ccc(N2CCN(CCNC(=O)Nc3cccc(C)c3C)CC2)cc1 | i | i | 5 | 3 | 6 | / | / | / | /
Cc1cc(N2CCN(S(=O)(=O)c3ccc(Cl)c(Cl)c3)CC2)c2ccccc2n1 | i | 100* | 9 | 12 | 10 | i | i | -0.84 | -14
CCCCSc1nnc2c(n1)[nH]c1ccccc12 | i | 25* | -29 | 0 | 4 | i | i | -1.2 | -10
CCOc1ccc(C(c2c(C)[nH][nH]c2=O)c2c(C)[nH][nH]c2=O)cc1OC | i | i | -11 | -4 | 21 | / | / | / | /
CC(=O)N1c2ccc(S(=O)(=O)N3CCC(C(=O)N4CCN(c5ccc(Cl)cc5)CC4)CC3)cc2CC1C (stereo not drawn) | i | i | 6 | -54 | 15 | / | / | / | /
O=C(c1cnn2c1NC(c1ccco1)CC2C(F)(F)F)N1CCN(c2cccc(Cl)c2)CC1 (stereo not drawn) | i | 25* | -2 | -33 | 21 | i | i | -0.95 | -5
CCOC(=O)c1nc(C)nc(Sc2n[nH]c(-c3cc(C(F)(F)F)cc(C(F)(F)F)c3)n2)c1C | i | 25* | -8 | -9 | 13 | 30%* | i | -0.99 | -22
SMILES | ANO1 activ | ANO1 block | UBC13 polyUb | FID counter | Apaf1 inhib | TMEM16A reconf | TMEM16A Ca cntr | Parental YFP cnt | ClC-1 rat inh
CCOC(=O)N1CCN(C(=O)c2cc(COc3ccc4ncccc4c3)on2)CC1 | i | 25* | 4 | -32 | 3 | 31%* | i | -0.96 | -26
Cc1sc2nc(SCc3ccc(C(=O)O)cc3)n(Cc3ccco3)c(=O)c2c1C | i | 25* | -3 | -24 | -3 | 30%* | i | -1 | -24
COP(=O)(OC)C(NC(=O)Nc1ccccc1)c1ccccc1 (stereo not drawn) | i | i | -6 | -5 | -24 | / | / | / | /
O=C(c1cccs1)N1CCN(C(=O)C2CCCO2)CC1 (stereo not drawn) | i | 100* | 13 | -5 | -25 | i | i | -1 | 3
O=C(CCN1C(=O)C2C3CCC(C3)C2C1=O)OCC(=O)c1cccc([N+](=O)[O-])c1 (stereo not drawn) | i | i | 2 | -2 | -2 | / | / | / | /
CCCn1c(O)c(CN2CCCCC2)c(C)c(C#N)c1=O | / | i | 8 | -13 | 35 | 20%* | i | -1 | -26
COc1ccc(-c2csc(Nc3cc(C)ccn3)n2)cc1OC | i | 25* | 6 | -23 | 8 | 24%* | i | -0.74 | -10
CN(C)c1ncc(S(=O)(=O)c2ccccc2)c(-c2ccccc2Cl)n1 | i | 100* | -18 | -18 | 10 | i | i | -1 | -10
COc1ccc(S(=O)(=O)N2CCC(O)(c3ccc(Cl)cc3)CC2)cc1 | i | 25* | -14 | -3 | 14 | 21%* | i | -1.1 | -10
O=C(COc1ccccc1C(=O)O)Nc1ccc(SC(F)F)cc1 | i | i | -4 | -13 | 2 | / | / | / | /
CCC(C)C(NC(=O)C1CCC(C)CC1)C(=O)NC(C(=O)OC)C(C)C (stereo not drawn) | i | i | -2 | -7 | -18 | / | / | / | /
Cc1[nH]c2ccc(C(=O)NC3CCC(C)CC3)cc2c1C (stereo not drawn) | i | i | 2 | -31 | 21 | / | / | / | /
FC(F)(F)c1cccc(Nc2cc(-c3ccccc3)nc3ncnn23)c1 | i | i | -7 | -5 | -4 | / | / | / | /
O=C(O)C1CCc2nc(NCc3ccccc3)nc(NCc3ccccc3)c2C1 (stereo not drawn) | i | / | / | / | / | / | / | / | /
